Molecules are shown by their SMILES. A value given as a limit tells only on which side of the number the result lay.

One may read the IC50 as the concentration at which inhibition is half-maximal.

The subject of one experiment is Ramos. Put plainly: Antiproliferative activity against human Ramos cells after 72 hrs by CCK8 assay. The format is functional, cell-based. In a few lines: (§1)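 Cells in RPMI-1640 with 10% FBS and 1% penicillin-streptomycin, 37 °C, 5% CO2. Seeded at 3,000 to 5,000 cells/well and grown one day, then exposed to compound for 72 h at 1.25 to 40 µmol/L, five replicates per concentration. CCK-8 read-out is absorbance at 450 nm. Dose-response curves used five concentrations. IC50 is the mean of at least three separate experiments.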
(Tetrazolium assays rely on reduction of a dye to a coloured formazan, in cell work by metabolically active cells.)

A further experiment has as its system PANC-1. Briefly: Antiproliferative activity against human PANC1 cells after 72 hrs by CCK8 assay. To be noted: PANC-1, 72 h.
In the next experiment the test system is L02. Briefly: Antiproliferative activity against human LO2 cells after 72 hrs by CCK8 assay. To be noted: L02, 72 h.
The test system of a further experiment is BXPC-3. Put plainly: Antiproliferative activity against human BxPC3 cells after 72 hrs by CCK8 assay. To be noted: BXPC-3, 72 h.
For the next experiment, the system named is NCI-H1975. Briefly: Antiproliferative activity against gefitinib-resistant human NCI-H1975 cells harboring FAK after 72 hrs by CCK8 assay. To be noted: NCI-H1975, 72 h. Type of experiment: functional, cell-based. The method, boiled down: as §1
The subject of another experiment is ASPC1. Put plainly: Antiproliferative activity against human AsPC1 cells after 72 hrs by CCK8 assay. To be noted: ASPC1, 72 h.

Take `CNC(=O)c1ccccc1Nc1nc(Nc2ccc(NS(=O)(=O)c3ccc(OC)cc3)cc2)ncc1Cl`: the IC50 in the experiment on Ramos turned out to be 9.1 µM; with PANC-1, 1.8 µM; in the experiment on L02 it was 8.37 µM; in the experiment with BXPC-3, 24.1 µM; in the experiment on NCI-H1975 it was 4.28 µM; in the experiment with ASPC1, 3.49 µM.
Regarding `CNC(=O)c1ccccc1Nc1nc(Nc2ccc(Oc3ccc(NS(C)(=O)=O)cc3)cc2)ncc1Cl`, the IC50 in the experiment with Ramos was found to be 19.8 µM; in the experiment on PANC-1 it was 3.61 µM; with L02, 16.5 µM; in the experiment on BXPC-3 it was 14.2 µM; with NCI-H1975, 6.29 µM; with ASPC1, 2.75 µM.
As for `CNC(=O)c1ccccc1Nc1nc(Nc2ccc(NS(=O)(=O)c3ccc(C)cc3)cc2)ncc1Cl`, the IC50 in the experiment on Ramos is 6.17 µM; in the experiment with PANC-1 it was 2.76 µM; with L02, 28.7 µM; with BXPC-3, 19.4 µM; with NCI-H1975, 7.07 µM; in the experiment with ASPC1, 1.55 µM.
For the compound `CNC(=O)c1ccccc1Nc1nc(Nc2ccc(N3CCOCC3)cc2OC)ncc1Cl`, the IC50 with PANC-1 was above 20 µM; in the experiment with L02 it was 5.37 µM; in the experiment on BXPC-3, 1.03 µM; in the experiment with ASPC1 it was 6.73 µM.
Consider `CNC(=O)c1ccccc1Nc1nc(Nc2ccc(NS(=O)(=O)c3ccc(C)cc3)c(C)c2)ncc1Cl`, for which the IC50 in the experiment on Ramos was 20.3 µM; in the experiment on PANC-1 it was 2.99 µM; with L02, 27.5 µM; with BXPC-3 it was 23.1 µM; in the experiment on NCI-H1975, 9.56 µM; in the experiment on ASPC1 it was 2.32 µM.

The values above are taken from ChEMBL document CHEMBL4052657, “Design, synthesis and biological evaluation of sulfonamide-substituted diphenylpyrimidine derivatives (Sul-DPPYs) as potent focal adhesion kinase (FAK) inhibitors with antitumor activity” (Bioorg Med Chem, 2017).
